Source: publication PMC8566757 (Food Chemistry: X, 2021)

Key:
xanthine oxidase [1] = target: T1, xanthine oxidase (Bos taurus, UniProt P80457); assay: Uric acid formation catalyzed by XO; assay type: biochemical
Procedure, shortened: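 Xanthine oxidase (Grade IV) was run in 40 mM sodium carbonate with 0.1 mM EDTA, pH 10.0, at 25 °C. Xanthine was 0–200 µM, and test compound came from a 10 mM DMSO stock. Start with 0.04 unit XO and record uric acid at 293 nm for 60 s. Rate came from the linear rise, against a DMSO control. IC50 was taken at 200 µM xanthine. Mode and kinetic parameters were fitted from ≥3 separate runs.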

[2] = Scavenging of DPPH radicals and initial scavenging rate; settings: for DPPH activity: 20 min, 25 °C, pH 5.5
Procedure, shortened: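 DPPH (3 mM ethanolic stock) was mixed with 100 mM acetate buffer (pH 5.5) and ethanol. Test compound (10 mM DMSO stock) was added, with DMSO as control, and kept at 25 °C for 20 min. Absorbance was read at 517 nm (ε = 8.32 X 103). The initial rate came from the absorbance drop just after compound addition. Runs were done ≥3 times.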

xanthine oxidase [3] = target: T1, xanthine oxidase; assay: O2- generation catalyzed by XO; assay type: biochemical

T1 sequence (P80457 whole entry): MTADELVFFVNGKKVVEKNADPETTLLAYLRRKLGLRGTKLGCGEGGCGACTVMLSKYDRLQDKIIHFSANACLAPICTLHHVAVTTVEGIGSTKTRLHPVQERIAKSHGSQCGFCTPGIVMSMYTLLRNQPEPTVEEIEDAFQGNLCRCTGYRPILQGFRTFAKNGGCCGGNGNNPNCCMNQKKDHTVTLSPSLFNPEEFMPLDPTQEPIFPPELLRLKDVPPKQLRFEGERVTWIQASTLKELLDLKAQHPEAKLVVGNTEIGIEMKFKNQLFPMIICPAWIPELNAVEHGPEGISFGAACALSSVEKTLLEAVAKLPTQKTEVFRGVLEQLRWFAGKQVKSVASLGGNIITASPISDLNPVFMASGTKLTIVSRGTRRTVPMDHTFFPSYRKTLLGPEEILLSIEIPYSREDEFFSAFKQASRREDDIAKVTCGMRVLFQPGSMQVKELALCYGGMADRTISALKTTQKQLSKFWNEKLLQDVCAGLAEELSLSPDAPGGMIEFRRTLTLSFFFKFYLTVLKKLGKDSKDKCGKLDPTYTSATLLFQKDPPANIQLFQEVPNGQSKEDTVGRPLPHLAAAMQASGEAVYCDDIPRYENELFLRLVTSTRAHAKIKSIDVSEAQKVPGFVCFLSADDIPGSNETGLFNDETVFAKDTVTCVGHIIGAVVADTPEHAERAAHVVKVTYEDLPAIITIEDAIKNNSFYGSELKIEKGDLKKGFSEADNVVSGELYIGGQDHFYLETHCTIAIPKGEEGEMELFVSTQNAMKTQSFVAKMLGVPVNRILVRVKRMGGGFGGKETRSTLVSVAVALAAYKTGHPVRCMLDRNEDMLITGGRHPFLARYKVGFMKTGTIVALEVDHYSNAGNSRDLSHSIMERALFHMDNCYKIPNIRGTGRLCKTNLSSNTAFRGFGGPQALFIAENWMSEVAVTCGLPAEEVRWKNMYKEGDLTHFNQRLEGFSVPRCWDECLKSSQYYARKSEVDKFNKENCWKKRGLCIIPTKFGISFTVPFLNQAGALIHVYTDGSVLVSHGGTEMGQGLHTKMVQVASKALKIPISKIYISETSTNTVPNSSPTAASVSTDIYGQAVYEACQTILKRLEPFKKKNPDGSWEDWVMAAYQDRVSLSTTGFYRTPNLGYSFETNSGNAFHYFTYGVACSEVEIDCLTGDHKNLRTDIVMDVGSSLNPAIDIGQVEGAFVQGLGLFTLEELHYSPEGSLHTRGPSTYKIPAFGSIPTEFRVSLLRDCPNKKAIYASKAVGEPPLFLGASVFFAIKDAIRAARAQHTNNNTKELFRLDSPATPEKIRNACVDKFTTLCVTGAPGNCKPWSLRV

Structure (SMILES) | IC50 (xanthine oxidase [1]) [µM] | Ki (xanthine oxidase [1]) [µM] | DPPH activity [2] | Initial rate of DPPH scavenging ([2]; after the addition of sample solution) [µmol/L/s] | IC50 (xanthine oxidase [3]) [µM] | Ki (xanthine oxidase [3]) [µM] | K’i, inhibition of O2- generation using xanthine oxidase (xanthine oxidase [3]; mixed type kinetics, xanthine 0 – 200 µM, pH 10.0) [µM] | Inhibition kinetics (mode) of O2- generation (xanthine oxidase [3]; xanthine 0 – 200 µM) | Inhibition kinetics (mode) of uric acid formation (xanthine oxidase [1]; versus xanthine)
Oc1cc(O)cc(/C=C/c2ccc(O)c(O)c2)c1 [Piceatannol (6), Piceatannol] | 15 ± 5 | 6.7 ± 1.6 | 2.45 ± 0.13 DPPH molecules / a molecule of stilbene compound | 3.75 | 4.5 ± 0.4 | 2.2 ± 0.1 | 21.1 ± 1.0 | mixed type | 
COc1cc(/C=C/c2ccc(O)cc2)cc(OC)c1 [Pterostilbene (5), Pterostilbene] | > 50 |  | 0.74 ± 0.10 DPPH molecules / a molecule of stilbene compound |  | 124 ± 16 | 43 ± 5 |  |  | 
Oc1ccc(/C=C/c2cc(O)cc(O)c2)cc1 [Resveratrol (1), Resveratrol] | 34 ± 4 | 7.7 ± 0.7 | 0.72 ± 0.27 DPPH molecules / a molecule of stilbene compound |  | 21 ± 3 | 7.1 ± 1 |  |  | competitive inhibition
OC[C@H]1O[C@@H](Oc2cc(O)cc(/C=C/c3ccc(O)cc3)c2)[C@H](O)[C@@H](O)[C@@H]1O [Resveratrol-3-glucoside (2), Resveratrol-3-glucoside] | > 50 |  | 0.59 ± 0.15 DPPH molecules / a molecule of stilbene compound |  | 49 ± 1 | 19 ± 2 |  |  | 
